From ChEMBL document CHEMBL3526049 (Drug Metab Dispos, 2012)

Tests used:
Rattus norvegicus [1] = assay: Drug metabolism in BCRP knockout Sprague-Dawley rat assessed as metabolite to parent ratio treated with sulfasalazine at 20 mg/kg, po; format: ADME, organism-based; design: dose 20 mg/kg, route oral; details: in vivo
How it was run: (§1)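 Male Sprague-Dawley knockout or age/weight-matched wild-type rats with femoral artery and vein cannulas. Crossover design: day 0 i.v. bolus 5 mg/kg sulfasalazine in water at pH 9–10, then day 3 gavage 20 mg/kg in 0.5% carboxymethyl cellulose/PBS pH 7.4. Arterial plasma was sampled to 24 h. Sulfasalazine and sulfapyridine were measured by LC-MS/MS (1–5000 ng/ml). Parameters are noncompartmental; n = 4–8, mean ± S.D.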

Rattus norvegicus [2] = assay: Drug metabolism in MRP2-deficient Wistar rat assessed as metabolite to parent ratio treated with sulfasalazine at 20 mg/kg, po; format: ADME, organism-based; design: dose 20 mg/kg, route oral; details: in vivo
How it was run: (§2)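 Male Wistar wild-type or Mrp2-deficient TR⁻ rats with femoral artery and vein cannulas. Sulfasalazine was given as a 5 mg/kg i.v. bolus and as a 20 mg/kg oral dose. Arterial plasma was sampled to 24 h and analysed for parent and sulfapyridine by LC-MS/MS. Noncompartmental parameters; n = 3, mean ± S.D.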

[3] = Half life in MRP2-deficient Wistar rat at 20 mg/kg, po by LC-MS/MS analysis; format: ADME, organism-based; design: dose 20 mg/kg, route oral; details: in vivo
How it was run: (§3)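 Male Wistar wild-type rats and Mrp2-deficient TR⁻ rats with femoral artery and vein cannulas. Sulfasalazine given as an iv bolus (5 mg/kg, water at pH 9–10) and by oral gavage, each followed by arterial plasma sampling over 24 h. Sulfasalazine and sulfapyridine measured by LC-MS/MS; noncompartmental parameters; mean ± S.D., n = 3.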

Rattus norvegicus [4] = assay: Cmax in MRP2 knockout Sprague-Dawley rat treated with sulfasalazine at 20 mg/kg, po by LC-MS/MS analysis; format: ADME, organism-based; design: dose 20 mg/kg, route oral; details: in vivo; how it was run: as §1
Rattus norvegicus [5] = assay: Drug metabolism in wild-type Wistar rat assessed as metabolite to parent ratio treated with sulfasalazine at 20 mg/kg, po; format: ADME, organism-based; design: dose 20 mg/kg, route oral; details: in vivo; how it was run: as §2
[6] = Tmax in MRP2 knockout Sprague-Dawley rat treated with sulfasalazine at 20 mg/kg, po by LC-MS/MS analysis; format: ADME, organism-based; design: dose 20 mg/kg, route oral; details: in vivo
How it was run: (§4)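 Male Sprague-Dawley knockout rats or wild-type rats matched for age and weight, with femoral artery and vein cannulas. Crossover design: sulfasalazine 5 mg/kg iv bolus (water, pH 9–10) on day 0, then 20 mg/kg oral gavage (0.5% carboxymethyl cellulose in PBS, pH 7.4) on day 3. Arterial plasma collected 0–24 h. Sulfasalazine and sulfapyridine measured by LC-MS/MS; noncompartmental parameters; mean ± S.D., n = 4 to 8.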

[7] = Half life in MDR1A knockout Sprague-Dawley rat treated with sulfasalazine at 20 mg/kg, po by LC-MS/MS analysis; format: ADME, organism-based; design: dose 20 mg/kg, route oral; details: in vivo; how it was run: as §4
[8] = Half life in wild-type Wistar rat at 20 mg/kg, po by LC-MS/MS analysis; format: ADME, organism-based; design: dose 20 mg/kg, route oral; details: in vivo; how it was run: as §3
[9] = AUC (infinity) in MRP2-deficient Wistar rat at 20 mg/kg, po by LC-MS/MS analysis; format: ADME, organism-based; design: time infinity, dose 20 mg/kg, route oral; details: plasma; how it was run: as §2
Rattus norvegicus [10] = assay: Cmax in wild-type Sprague-Dawley rat treated with sulfasalazine at 20 mg/kg, po by LC-MS/MS analysis; format: ADME, organism-based; design: dose 20 mg/kg, route oral; details: in vivo; how it was run: as §1
Rattus norvegicus [11] = assay: AUC (infinity) in wild-type Sprague-Dawley rat treated with sulfasalazine at 20 mg/kg, po by LC-MS/MS analysis; format: ADME, organism-based, Plasma; design: time infinity, dose 20 mg/kg, route oral; details: in vivo; how it was run: as §1
Rattus norvegicus [12] = assay: Drug metabolism in MRP2 knockout Sprague-Dawley rat assessed as metabolite to parent ratio treated with sulfasalazine at 20 mg/kg, po; format: ADME, organism-based; design: dose 20 mg/kg, route oral; details: in vivo; how it was run: as §1
[13] = Tmax in BCRP knockout Sprague-Dawley rat treated with sulfasalazine at 20 mg/kg, po by LC-MS/MS analysis; format: ADME, organism-based; design: dose 20 mg/kg, route oral; details: in vivo; how it was run: as §4
Rattus norvegicus [14] = assay: AUC (infinity) in MDR1A knockout Sprague-Dawley rat treated with sulfasalazine at 20 mg/kg, po by LC-MS/MS analysis; format: ADME, organism-based, Plasma; design: time infinity, dose 20 mg/kg, route oral; details: in vivo; how it was run: as §1
Rattus norvegicus [15] = assay: Drug metabolism in MDR1A knockout Sprague-Dawley rat assessed as metabolite to parent ratio treated with sulfasalazine at 20 mg/kg, po; format: ADME, organism-based; design: dose 20 mg/kg, route oral; details: in vivo; how it was run: as §1
Rattus norvegicus [16] = assay: Cmax in BCRP knockout Sprague-Dawley rat treated with sulfasalazine at 20 mg/kg, po by LC-MS/MS analysis; format: ADME, organism-based; design: dose 20 mg/kg, route oral; details: in vivo; how it was run: as §1
[17] = Tmax in MRP2-deficient Wistar rat at 20 mg/kg, po by LC-MS/MS analysis; format: ADME, organism-based; design: dose 20 mg/kg, route oral; details: in vivo; how it was run: as §3
[18] = AUC (infinity) in wild-type Wistar rat at 20 mg/kg, po by LC-MS/MS analysis; format: ADME, organism-based; design: dose 20 mg/kg, route oral, time infinity; details: plasma; how it was run: as §2
Rattus norvegicus [19] = assay: Drug metabolism in wild-type Sprague-Dawley rat assessed as metabolite to parent ratio treated with sulfasalazine at 20 mg/kg, po; format: ADME, organism-based; design: dose 20 mg/kg, route oral; details: in vivo; how it was run: as §1
Rattus norvegicus [20] = assay: AUC (infinity) in MRP2 knockout Sprague-Dawley rat treated with sulfasalazine at 20 mg/kg, po by LC-MS/MS analysis; format: ADME, organism-based, Plasma; design: dose 20 mg/kg, route oral, time infinity; details: in vivo; how it was run: as §1
[21] = Half life in wild-type Sprague-Dawley rat treated with sulfasalazine at 20 mg/kg, po by LC-MS/MS analysis; format: ADME, organism-based; design: dose 20 mg/kg, route oral; details: in vivo; how it was run: as §4
[22] = Cmax in wild-type Wistar rat at 20 mg/kg, po by LC-MS/MS analysis; format: ADME, organism-based; design: dose 20 mg/kg, route oral; details: in vivo; how it was run: as §2
Rattus norvegicus [23] = assay: AUC (infinity) in BCRP knockout Sprague-Dawley rat treated with sulfasalazine at 20 mg/kg, po by LC-MS/MS analysis; format: ADME, organism-based, Plasma; design: dose 20 mg/kg, route oral, time infinity; details: in vivo; how it was run: as §1
[24] = Tmax in wild-type Sprague-Dawley rat treated with sulfasalazine at 20 mg/kg, po by LC-MS/MS analysis; format: ADME, organism-based; design: dose 20 mg/kg, route oral; details: in vivo; how it was run: as §4
[25] = Half life in BCRP knockout Sprague-Dawley rat treated with sulfasalazine at 20 mg/kg, po by LC-MS/MS analysis; format: ADME, organism-based; design: dose 20 mg/kg, route oral; details: in vivo; how it was run: as §4
[26] = Tmax in MDR1A knockout Sprague-Dawley rat treated with sulfasalazine at 20 mg/kg, po by LC-MS/MS analysis; format: ADME, organism-based; design: dose 20 mg/kg, route oral; details: in vivo; how it was run: as §4
Rattus norvegicus [27] = assay: Cmax in MDR1A knockout Sprague-Dawley rat treated with sulfasalazine at 20 mg/kg, po by LC-MS/MS analysis; format: ADME, organism-based; design: dose 20 mg/kg, route oral; details: in vivo; how it was run: as §1
[28] = Cmax in MRP2-deficient Wistar rat at 20 mg/kg, po by LC-MS/MS analysis; format: ADME, organism-based; design: dose 20 mg/kg, route oral; details: in vivo; how it was run: as §2
[29] = Tmax in wild-type Wistar rat at 20 mg/kg, po by LC-MS/MS analysis; format: ADME, organism-based; design: dose 20 mg/kg, route oral; details: in vivo; how it was run: as §3
[30] = Half life in MRP2 knockout Sprague-Dawley rat treated with sulfasalazine at 20 mg/kg, po by LC-MS/MS analysis; format: ADME, organism-based; design: dose 20 mg/kg, route oral; details: in vivo; how it was run: as §4

Work on `Nc1ccc(S(=O)(=O)Nc2ccccn2)cc1` [SULFAPYRIDINE] yielded a Ratio (Rattus norvegicus [1]) of 4.6, a Ratio (Rattus norvegicus [2]) of 34 and a half-life [3] of 1.7 h. For the same compound, the Cmax (Rattus norvegicus [4]) was 2499 ng.Eq/ml, the Ratio (Rattus norvegicus [5]) was 16 and the Tmax [6] was 4.4 h. It also gave a half-life [7] of 1.3 h, a half-life [8] of 2.3 h and an AUC(0-inf) [9] of 15400 ng·h/mL. For the same compound, the Cmax (Rattus norvegicus [10]) was 4764 ng.Eq/ml, the AUC (Rattus norvegicus [11]) was 21992 ng.Eq.hr/ml and the Ratio (Rattus norvegicus [12]) was 22. The Tmax [13] was 4 h, the AUC (Rattus norvegicus [14]) was 14985 ng.Eq.hr/ml and the Ratio (Rattus norvegicus [15]) was 24. For the same compound, the Cmax (Rattus norvegicus [16]) was 2843 ng.Eq/ml, the Tmax [17] was 4 h and the AUC(0-inf) [18] was 29400 ng·h/mL. The Ratio (Rattus norvegicus [19]) was 50, the AUC (Rattus norvegicus [20]) was 12675 ng.Eq.hr/ml and the half-life [21] was 2.3 h. The Cmax [22] was 4320 ng/mL, the AUC (Rattus norvegicus [23]) was 14576 ng.Eq.hr/ml and the Tmax [24] was 5 h. It also gave a half-life [25] of 1.7 h, a Tmax [26] of 7 h and a Cmax (Rattus norvegicus [27]) of 2525 ng.Eq/ml. It also gave a Cmax [28] of 3240 ng/mL, a Tmax [29] of 4 h and a half-life [30] of 1.6 h.
